TRPN1 ag = zebrafish TRPN1 channel agonists, primary screen, cell-based, HEK293, calcium fluorescence | activation, % at 3 µM | hit rate 0.18% among 220,000 | HEK293 zebrafish TRPN1-YFP, Fluo-8 calcium fluorescence; 100% = response to 87 µM carbachol | transient receptor potential cation channel N1 (TRPN1/NompC), Danio rerio;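 active = activation above its plate's cutoff, the mean activation of test wells on that plate plus 3 SD, cut at about 19% in these data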;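 also: 0% = DMSO alone and 100% = 87 µM carbachol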
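Material: zebrafish TRPN1-YFP in HEK293 cells; Doses: single test compound dose, 3 µM nominal, 0.3% DMSO; Timing: dye loading 1 h at 37 °C, then 30 min room temperature; Technique: intracellular calcium fluorescence with Fluo-8; Benchmarks: high carbachol 87 µM, low DMSO alone.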
TRPML3 agonist = human TRPML3 channel agonists, primary screen, cell-based, HEK293 TRPML3-YFP, Fluo-8 calcium fluorescence, 3 µM | Mucolipin-3 (Homo sapiens), Q8TDD5 | 100% = the carbachol control signal | activation, % at 3 µM | hit rate 0.29% among 220,000 | AID 1448, 2008;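 active = activation above its plate's cutoff, the mean activation of the plate's test wells plus 3 SD, cut at about 12% in these data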;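 also: 0% = DMSO only wells and 100% = carbachol wells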
Target sequence (Q8TDD5 whole entry, looked up): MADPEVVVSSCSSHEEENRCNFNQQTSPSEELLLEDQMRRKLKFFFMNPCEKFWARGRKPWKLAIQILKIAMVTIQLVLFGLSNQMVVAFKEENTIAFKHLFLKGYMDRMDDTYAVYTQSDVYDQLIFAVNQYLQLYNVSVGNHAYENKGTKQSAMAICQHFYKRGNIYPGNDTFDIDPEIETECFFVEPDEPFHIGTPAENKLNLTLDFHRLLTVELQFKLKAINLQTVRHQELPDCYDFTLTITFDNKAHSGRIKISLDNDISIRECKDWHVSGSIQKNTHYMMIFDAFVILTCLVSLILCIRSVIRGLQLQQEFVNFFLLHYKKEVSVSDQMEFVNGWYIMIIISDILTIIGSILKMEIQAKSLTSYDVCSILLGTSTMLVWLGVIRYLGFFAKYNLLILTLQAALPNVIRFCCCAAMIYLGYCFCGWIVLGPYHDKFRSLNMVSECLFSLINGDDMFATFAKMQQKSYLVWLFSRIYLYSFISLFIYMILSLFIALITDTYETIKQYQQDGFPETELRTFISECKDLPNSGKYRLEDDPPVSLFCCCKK
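system = HEK293 cells stably carrying human TRPML3-YFP | doses = one concentration, 3 µM nominal, 0.3% DMSO | timing = dye loading 1 h 37 °C then 30 min ambient, 125 s read | detection = Fluo-8 calcium dye fluorescence, ex 470-495, em 515-575 nm | benchmarks = high control carbachol 87 µM, low control DMSO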
OXTR potentiator = human OXTR potentiators, primary screen, fluorescence, CHO-OTR cells, Fluo-8 calcium. Fluo-8 calcium fluorescence, potentiator mode; 0% = oxytocin EC15, 100% = EC100. hit rate 0.061% among 320,000. Oxytocin receptor (Homo sapiens), P30559. AID 2445, 2010. activation, % at 3 µM;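 active = activation above that plate's cutoff, the mean activation of tested compounds plus 3 SD, cut at about 6.6% in these data, passing the limit was not always enough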;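 also: 100% uses oxytocin at 75 nM as the full agonist control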
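Assay system: CHO-OTR cells, human receptor / Also added: oxytocin at about EC15, sub-maximal agonist stimulus / Dosing: single dose, 3.0 µM nominal final compound concentration / Incubation: 6 min pre-incubation, 100 s read / Technique: Fluo-8 calcium dye fluorescence / Read-out: % activation vs EC15 and EC100 oxytocin / Benchmarks: EC15 oxytocin low, 75 nM oxytocin high / Replicates: singlicate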
V1aR counter = agonists of human V1a receptor, primary screen, counter-screen for OXTR agonist project, fluorescence, CHO-V1R cells. Vasopressin V1a receptor (Homo sapiens), P37288. Fluo-8 calcium fluorescence, agonist mode; 0% DMSO, 100% 3 nM vasopressin. activation, % at 3 µM. hit rate 0.25% among 320,000. AID 2797, 2010;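 active = activation above the mean activation of all tested compounds plus 3 SD, per screening run, cut at about 20% in these data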;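 also: signal is peak over basal fluorescence ratio across a 100 second FLIPR read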
OXTR ag = human OXTR agonists, primary screen, fluorescence, CHO-OTR cells, Fluo-8 calcium. hit rate 0.32% among 320,000. Oxytocin receptor (Homo sapiens), P30559. activation, % at 3 µM. Fluo-8 calcium fluorescence; normalized: DMSO 0%, oxytocin 100%;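 active = activation above the mean of all tested compounds plus 3 SD, cutoff set per screening run, cut at about 20% in these data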;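 also: peak over basal fluorescence ratio from a 100 s FLIPR kinetic read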
* hit, by the source's call; . = not tested or not shown. Rows were chosen to be rich in hits. Some 0.59% of all compounds tested hit in one or more screens of this group.

SMILES	TRPN1 ag	TRPML3 agonist	OXTR potentiator	V1aR counter	OXTR ag
COc1cccc2c1C(=O)c1c(O)c3c(c(O)c1C2=O)C[C@](O)(C(C)=O)C[C@H]3O[C@@H]1C[C@@H](N)[C@@H](O)[C@@H](C)O1	.	.	-8	21*	16
CN(C)c1ccc(/C=C/c2cc[n+]([O-])cc2)cc1	15	12*	-7	20	18
COc1cc(/C=C2\SC(=S)N(C(C(=O)O)c3ccccc3)C2=O)ccc1O (centres undefined)	40*	27*	-12	49*	33*
CC(CCc1ccccc1)NCc1cccc2ccccc12 (centres undefined)	.	.	-13	8	8
Cn1cc(C2=C(c3ccc(Cl)cc3Cl)C(=O)NC2=O)c2ccccc21	.	.	-11	31*	29*
CCN1/C(=C/c2ccc3cc(C)ccc3[n+]2CC)Sc2ccccc21	83*	30*	-18	32*	30*
CC[C@@]1(C(=O)OC)N[C@H](CN(C)C(=O)Nc2ccc(F)cc2)[C@@H]2C(=O)N(C)C(=O)[C@@H]21	.	.	-2	1	0
CC(=O)N1CCN(c2ccccc2NC(=O)COc2ccccc2C)CC1	2	0	-8	0	0
COc1cc(/C=C(\C#N)c2nc3ccccc3n2C)cc(OC)c1O	37*	17*	-5	29*	26*
CCN1/C(=C/c2ccc3cccc(C)c3[n+]2CC)Sc2ccccc21	32*	18*	-11	11	18
Cc1c(C(=O)O)sc2nc(-c3cccs3)cc(C(F)(F)F)c12	.	.	-10	0	0
COc1ccc(OC)c(N(CC(=O)N2CCCC2)S(=O)(=O)c2ccc(C)cc2)c1	.	.	3	2	1
Cc1ccc(-c2c(C(=O)N/N=C/c3ccc(OC(C)C)cc3)nnn2-c2nonc2N)cc1	.	.	3	37*	30*
Cc1ccc(C(=O)NCCCNC(=O)c2ccco2)cc1C	.	.	-8	1	1
CC(N)=Nc1ccc([N+](=O)[O-])cc1	1	0	-4	0	1
O=C(NCc1ccccc1C(F)(F)F)c1cccc2c1C(=O)c1ccc(N3CCCCC3)cc1S2(=O)=O	.	.	-11	25*	24*
N#C/C(=N/Nc1ccc(OC(F)(F)F)cc1)C(N)=S	23*	15*	-16	11	17
CSC1=NC2(CC(c3ccccc3)Oc3cc(O)ccc32)CC(C)(C)N1 (centres undefined)	4	1	-21	42*	21*
CCC1(c2ccc(F)cc2)NC(=O)N(CC(=O)Nc2ccccc2C)C1=O (centres undefined)	.	.	-10	9	18
CS(=O)(=O)Nc1ccc(C(=O)NCc2ccccn2)cc1	0	1	-2	0	0
O=c1c2ccccc2ncn1-c1ccc(Cl)cc1[N+](=O)[O-]	-1	1	-17	0	0
CC(C(=O)Nc1ccc2c(c1)OCCO2)c1ccc([N+](=O)[O-])cc1 (centres undefined)	20*	13*	-21	43*	44*
COc1ccc(C2C=C(c3cccs3)Nc3nc(CCCO)nn32)cc1 (centres undefined)	3	1	-4	51*	47*
COc1ccc2[nH]c3c(c2c1)CCN1C(=O)N([C@@H](C)C(=O)NC2CCCCC2C)C(=O)[C@]31C (some centres undefined)	.	.	-7	0	-1
CCN(C1CCCCC1)S(=O)(=O)c1ccc(-n2cnnn2)c(C)c1	.	.	-12	1	1
SMILES	TRPN1 ag	TRPML3 agonist	OXTR potentiator	V1aR counter	OXTR ag
O=C(Nc1nnc(-c2ccccc2)o1)c1nc2ccccc2s1	.	.	-9	83*	88*
CCCN1C(=O)/C(=C/c2c(NCCCOCC)nc3c(C)cccn3c2=O)SC1=S	2	1	.	.	.
Cc1ccc(C)c(N2C(=O)CC(Cc3ccc(Br)cc3)C2=O)c1 (centres undefined)	.	.	-19	1	0
CC(=O)c1cccc(NC(=S)NC(=O)Cc2ccc(Cl)cc2)c1	.	.	-25	21*	26*
Cn1cc([N+](=O)[O-])c(C(=O)Nc2nc(-c3ccc(Cl)cc3)cs2)n1	2	1	-19	36*	32*
O=C(CCN1C(=O)C2C3CCC(C3)C2C1=O)OCC(=O)c1cccc([N+](=O)[O-])c1 (centres undefined)	0	0	-3	2	2
COc1ccc(CCN(C)C(=O)CCNS(=O)(=O)c2ccccc2C(F)(F)F)cc1OC	.	.	0	1	2
Cc1oc(-c2ccc(Cl)cc2)nc1CS(=O)CC(=O)NC1CCCC1 (centres undefined)	.	.	-3	1	0
O=C(O)c1cc(Cl)ccc1-c1ccc(/C=C/c2cc(C(F)(F)F)[nH]c(=O)n2)o1	29*	13*	-8	17	14
CN(C)S(=O)(=O)c1cccc(NC(=O)C2CCN(S(=O)(=O)c3cccs3)CC2)c1	.	.	-4	7	6
O=C(O)CCCCCCCCCCP(=O)(c1ccccc1)c1ccccc1	2	1	-3	0	1
Cc1cc(C)nc(/N=C(\N)Nc2ccc(S(=O)(=O)O)cc2)n1	1	1	.	.	.
CCOC(=O)C1CCCN(C(=O)C2c3ccccc3Oc3ccccc32)C1 (centres undefined)	0	0	-4	35*	44*
CCOC(=O)C1=NN(C(=O)c2ccc(C)cc2)C(O)(c2ccc(Cl)cc2)C1 (centres undefined)	25*	18*	-20	32*	37*
Nc1ccc(-c2c3ccc(=O)cc-3oc3cc(O)ccc23)c(C(=O)O)c1	.	.	-13	206*	167*
Cn1c(Cc2ccccc2)nnc1SCC(=O)c1ccc(Br)s1	0	38*	1	0	0
CC(C)Cc1ccc(C(C)C(=O)Nc2cccnc2)cc1 (centres undefined)	.	.	-26	43*	46*
COc1ccc(NS(=O)(=O)c2ccc(NC(=S)NC(=O)C(C)C)cc2)cc1	12	7	-22	24*	20*
CCC1(c2ccc(F)cc2)NC(=O)N(CC(=O)Nc2ccccc2Cl)C1=O (centres undefined)	.	.	-15	22*	23*
CC(=O)[C@]1(O)Cc2c(O)c3c(c(O)c2[C@@H](O[C@H]2C[C@H](N)[C@H](O)[C@H](C)O2)C1)C(=O)c1ccccc1C3=O	.	.	-16	40*	77*
CC(=O)c1ccc(NC(=O)c2ccc(CNc3c(N4CCOCC4)c(=O)c3=O)cc2)cc1	2	1	-6	0	0
Cc1ccc(S(=O)(=O)N2CCN(c3ccccc3)CC2)s1	.	.	-6	0	-1
N#C/C(=C\c1coc2ccc(O)cc2c1=O)C(=O)Nc1nc2ccccc2s1	222*	64*	-13	308*	257*

Screening data (PubChem BioAssay)
